CaV13 FRET inh – Primary screen for inhibitors of IQ motif and Ca2+-dependent inactivation inhibitor domain binding in CACNA1D, Förster resonance energy transfer in living cells, …; inhibition, % at 12.3 µM; 340,000 tested, 0.098% active; HEK cells, CFP/YFP FRET ICDI-IQ, plate reader, 10 min; percent FRET-ratio fall versus neutral wells; AID 743397;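 active means mean replicate inhibition of at least 30% and at least 1% of replicates passing that level; inconclusive means only one of the two criteria is met; inactive means neither criterion is met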;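 further: 0% = median of the neutral control wells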
S100A4 inh HTS – S100A4-myosin IIA interaction inhibition; inhibition, % at 10.7 µM; AID 652163; S100A4/TAMRA-MyoIIA peptide fluorescence polarization; P26447; 360,000 tested, 0.14% active;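 active means mean inhibition of at least 70% across replicates, with every replicate also reaching that level; inconclusive means mean inhibition reaches 70% but some replicates fall short; inactive means mean inhibition below 70%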
Target sequence (P26447 whole entry, looked up): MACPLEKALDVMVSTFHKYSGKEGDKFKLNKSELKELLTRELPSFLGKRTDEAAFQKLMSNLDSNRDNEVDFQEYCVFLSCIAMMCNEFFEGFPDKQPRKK
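System – human S100A4 monomer protein, biochemical binding assay · Buffer or medium – Calcium-containing HEPES buffer, pH 7.2 · Timing – 5 min between mix addition and reading · Also added – TAMRA-labelled myosin IIA heavy-chain peptide probe, 5 nM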
SIRT5 inh – blocks human SIRT5 desuccinylation of peptide | Q9NXA8 | Purified SirT5, succinyl-peptide AMC, trypsin-coupled fluorescence | inhibition, % at 15 µM | 330,000 tested, 1.1% active; in the data active means inhibition above about 15%; inconclusive means no clear call, values can overlap the other calls
Target sequence (Q9NXA8 whole entry, looked up): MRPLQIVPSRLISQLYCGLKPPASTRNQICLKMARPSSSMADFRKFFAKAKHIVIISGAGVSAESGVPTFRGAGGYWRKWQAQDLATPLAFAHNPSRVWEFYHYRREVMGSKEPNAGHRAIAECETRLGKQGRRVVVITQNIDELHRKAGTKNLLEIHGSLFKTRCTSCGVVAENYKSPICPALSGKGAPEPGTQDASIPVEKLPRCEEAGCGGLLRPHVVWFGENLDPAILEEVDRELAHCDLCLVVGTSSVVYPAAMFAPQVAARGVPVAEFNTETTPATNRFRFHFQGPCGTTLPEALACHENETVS
AF4-AF9 inh – MLL-AF4/AF9 protein interaction inhibition; 350,000 tested, 0.47% active; P42568; inhibition, % at 10 µM; AlphaScreen, biotin-AF4 peptide binding to FLAG-AF9;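 active means every replicate reaching a set inhibition limit, whatever the replicate mean, cut at about 25% in these data; inconclusive means mean inhibition reaches that limit but some replicates miss it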;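 further: 0% = plate neutral control median and 100% = total signal loss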
DENV2 CPE rescue – protects cells from dengue virus 2 cytopathic effect. DENV2-infected cells, cytopathic effect rescue, plate reader. CPE inhibition, % at 9.99 µM. 350,000 tested, 1.7% active; in the data active means CPE inhibition above about 20%, passing the limit was not always enough; inconclusive means no clear call, values can overlap the other calls; tested in BHK-21 cells;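 further: 0% = median of neutral control wells and 100% = median of positive control wells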
* = called active by the depositor. Only some compounds are listed: those with a hit (about 2.7% of all), similar ones and a draw of the others.

Screening CC(NS(=O)(=O)c1ccc2[nH]c(=O)c(=O)[nH]c2c1)C(=O)O (configuration not stated) returned CaV13 FRET inh 1, S100A4 inh HTS -1, SIRT5 inh 25*, AF4-AF9 inh -5 and DENV2 CPE rescue 2.
`Cc1ccc(-c2cnc3c(c2)C(=O)N([C@@H](C)CO)C[C@H](C)[C@H](CN(C)C)O3)cc1` gave S100A4 inh HTS 9, SIRT5 inh 16*, AF4-AF9 inh -2 and DENV2 CPE rescue -2.
COc1ccc2c3c(n(C)c2c1)[C@@H](CO)N(C(=O)C1CC1)CC31CCN(C(=O)c2ccncc2)CC1 was read as S100A4 inh HTS 8, SIRT5 inh 0, AF4-AF9 inh 2 and DENV2 CPE rescue 13.
Screening O=C(c1ccco1)N1CCCN(Cc2nc(-c3cccs3)no2)CC1 returned CaV13 FRET inh -6, S100A4 inh HTS 0, SIRT5 inh 21*, AF4-AF9 inh 0 and DENV2 CPE rescue 4.
`CCCc1cn([C@H]2C[C@@H]3O[C@H](CO)CC[C@@H]3O[C@@H]2CCc2ccc(-c3ccc(OC)cc3)cc2)nn1` gave S100A4 inh HTS 5, SIRT5 inh 0, AF4-AF9 inh -3 and DENV2 CPE rescue 3.
`C[C@H](CO)N1C[C@H](C)[C@H](CN(C)Cc2ccc(Oc3ccccc3)cc2)Oc2ccc(NC(=O)CCCCCC(=O)Nc3ccccc3N)cc2CC1=O` gave S100A4 inh HTS 4, SIRT5 inh 30*, AF4-AF9 inh 2 and DENV2 CPE rescue 7.
CC1(c2ccc3ccccc3c2)CCC(=O)O1 (configuration not stated) was read as CaV13 FRET inh -6, S100A4 inh HTS -1, SIRT5 inh -3, AF4-AF9 inh -3 and DENV2 CPE rescue 22*.
For CN(C)/C=C1\C=C2C(=O)c3ccccc3N2C1=O the results were CaV13 FRET inh -22, S100A4 inh HTS 76*, SIRT5 inh 5, AF4-AF9 inh 2 and DENV2 CPE rescue -3.
Screening COc1cccc(C(=O)N2CCOCC2)c1 returned CaV13 FRET inh -2, S100A4 inh HTS 4, SIRT5 inh -2, AF4-AF9 inh -12 and DENV2 CPE rescue 33*.
For CC(C)NC(=O)Nc1ccc2c(c1)CC(=O)N([C@H](C)CO)C[C@@H](C)[C@H](CN(C)C(=O)Nc1ccc3c(c1)OCO3)O2 the results were S100A4 inh HTS 14, SIRT5 inh 5, AF4-AF9 inh -3 and DENV2 CPE rescue 14.
`CN(C)C(=O)c1ccc(-c2ccc([C@@H]3[C@@H](CO)N(C(=O)C4CCCC4)[C@H]3C#N)cc2)cc1` gave S100A4 inh HTS 1, SIRT5 inh 6, AF4-AF9 inh -1 and DENV2 CPE rescue 29*.
Screening Cc1ccc(SC2=C(Sc3ccc(C)cc3)C(=O)c3ccccc3C2=O)cc1 returned CaV13 FRET inh -19, S100A4 inh HTS -1, SIRT5 inh -6, AF4-AF9 inh 0 and DENV2 CPE rescue -1.
C[C@@H]1CCCCO[C@@H](CN(C)S(=O)(=O)c2ccc(Cl)cc2)[C@@H](C)CN([C@H](C)CO)C(=O)c2cc(NS(C)(=O)=O)ccc2O1 was read as S100A4 inh HTS 1, SIRT5 inh 1, AF4-AF9 inh 1 and DENV2 CPE rescue 22*.
For C=CC[C@@H](CC(=O)N[C@H](CO)Cc1ccccc1)C(=O)N[C@H](C)COC(=O)[C@@H](CC=C)CC(=O)OC(C)(C)C the results were CaV13 FRET inh -5, S100A4 inh HTS -2, AF4-AF9 inh -4 and DENV2 CPE rescue 3.
CC(=O)c1ccc2c(c1)C1C=CCC1C(C(=O)O)N2 (configuration not stated) was read as CaV13 FRET inh -4, S100A4 inh HTS -5, SIRT5 inh 32*, AF4-AF9 inh -12 and DENV2 CPE rescue -1.
`O=C(NC1CCCCCCC1)C1c2ccccc2C(=O)N1Cc1cccs1` (configuration not stated) gave CaV13 FRET inh -6, S100A4 inh HTS 4, SIRT5 inh -1, AF4-AF9 inh -3 and DENV2 CPE rescue -2.
Screening Cc1noc(C)c1S(=O)(=O)Nc1ccc2c(c1)C(=O)N([C@H](C)CO)C[C@H](C)[C@@H](CN(C)C(=O)NC(C)C)OCCCC[C@H](C)O2 returned S100A4 inh HTS -8, SIRT5 inh -5, AF4-AF9 inh 4 and DENV2 CPE rescue 24*.
Cc1ccc(S(=O)(=O)C2(C(=O)N3CCN(c4cc(C)ccc4C)CC3)CC2)cc1 was read as CaV13 FRET inh -15, S100A4 inh HTS 1, SIRT5 inh -5, AF4-AF9 inh 38* and DENV2 CPE rescue -4.
Screening COCC(=O)Nc1ccc2c(c1)C(=O)N(C)C[C@H](OC)[C@@H](C)CN(C(=O)CC1CC1)[C@H](C)CO2 returned S100A4 inh HTS -2, SIRT5 inh 2, AF4-AF9 inh -3 and DENV2 CPE rescue 8.
For COc1ccccc1-c1ccc2c(c1)O[C@H](CN(C)S(=O)(=O)c1ccc(F)cc1)[C@@H](C)CN([C@@H](C)CO)S2(=O)=O the results were S100A4 inh HTS 0, SIRT5 inh 23*, AF4-AF9 inh 0 and DENV2 CPE rescue inconclusive.
For C[C@@H]1CN([C@H](C)CO)C(=O)Cc2cc(NS(=O)(=O)c3ccc(F)cc3)ccc2O[C@H]1CN(C)Cc1ccc(Oc2ccccc2)cc1 the results were S100A4 inh HTS 10, SIRT5 inh -7, AF4-AF9 inh 0 and DENV2 CPE rescue 18.
Screening O=C1NCCC12C(=O)Nc1ccccc12 (configuration not stated) returned S100A4 inh HTS -1, AF4-AF9 inh 6 and DENV2 CPE rescue 19.
For COCC(=O)Nc1ccc2c(c1)OC[C@@H](C)N(C(=O)c1ccncc1)C[C@@H](C)[C@H](OC)CN(C)C2=O the results were S100A4 inh HTS -19, SIRT5 inh -4, AF4-AF9 inh 0 and DENV2 CPE rescue 32*.
COc1ccc(S(=O)(=O)N(C)C[C@@H]2OCCCC[C@H](C)Oc3ccc(NS(=O)(=O)c4ccc(Cl)cc4)cc3C(=O)N([C@@H](C)CO)C[C@H]2C)cc1 was read as S100A4 inh HTS -23, SIRT5 inh 21*, AF4-AF9 inh -1 and DENV2 CPE rescue -5.
C[C@@H]1CN([C@H](C)CO)C(=O)CCCn2cc(nn2)CO[C@@H]1CN(C)S(=O)(=O)c1ccc(Oc2ccccc2)cc1 was read as S100A4 inh HTS 0, SIRT5 inh -6, AF4-AF9 inh 2 and DENV2 CPE rescue 0.
For CCCCN(CC)CCCNC(=S)Nc1ccc2nc(N3CCN(CC)CC3)cc(C)c2c1 the results were CaV13 FRET inh -3, S100A4 inh HTS -20, SIRT5 inh 4, AF4-AF9 inh 5 and DENV2 CPE rescue 2.
CCCC#Cc1ccc2c(c1)O[C@H](CN(C)Cc1cccnc1)[C@@H](C)CN([C@@H](C)CO)S2(=O)=O was read as S100A4 inh HTS -6, SIRT5 inh 5, AF4-AF9 inh 5 and DENV2 CPE rescue 25*.
CC(=O)c1cccc(NC(=O)c2ccc(NC(=O)CCS(=O)(=O)c3cccs3)cc2)c1 was read as CaV13 FRET inh -5, S100A4 inh HTS 1, SIRT5 inh 1, AF4-AF9 inh 1 and DENV2 CPE rescue 28*.
